Converted amounts (≈) assume the structure as drawn.
How the values were obtained:
Type in all cases: functional
Spodoptera litura [1] = experiment: Larvicidal activity against Spodoptera litura fed on compound-treated castor leaf assessed as mortality at 1000 ppm after 96 hr relative to control
Summary of the method: (§1)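 Larvae were fed 24 h on leaf discs treated with compound at several concentrations, then kept on untreated fresh leaves. Diet was replaced every 24 h, and larval mortality was scored 96 h after treatment.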

Spodoptera litura [2] = experiment: Larvicidal activity against Spodoptera litura fed on compound-treated castor leaf assessed as mortality at 250 ppm after 96 hr relative to control; summary of the method: as §1
Spodoptera litura [3] = experiment: Antifeedant activity against pre-starved fourth-instar larva of Spodoptera litura fed on compound-treated castor leaf assessed as antifeedant index at 500 ppm after 24 hr by leaf disc no choice method
Helicoverpa armigera [4] = experiment: Larvicidal activity against Helicoverpa armigera fed on compound-treated cotton leaf assessed as mortality at 1000 ppm after 96 hr relative to control; summary of the method: as §1
Helicoverpa armigera [5] = experiment: Antifeedant activity against pre-starved fourth-instar larva of Helicoverpa armigera fed on compound-treated cotton leaf assessed as antifeedant index at 1000 ppm after 24 hr by leaf disk no choice method
Helicoverpa armigera [6] = experiment: Larvicidal activity against Helicoverpa armigera fed on compound-treated cotton leaf assessed as mortality at 125 ppm after 96 hr relative to control; summary of the method: as §1
Spodoptera litura [7] = experiment: Antifeedant activity against pre-starved fourth-instar larva of Spodoptera litura fed on compound-treated castor leaf assessed as antifeedant index at 250 ppm after 24 hr by leaf disc no choice method
Spodoptera litura [8] = experiment: Larvicidal activity against Spodoptera litura fed on compound-treated castor leaf assessed as mortality at 500 ppm after 96 hr relative to control; summary of the method: as §1
Spodoptera litura [9] = experiment: Larvicidal activity against Spodoptera litura fed on compound-treated castor leaf assessed as mortality after 96 hr relative to control; summary of the method: as §1
Helicoverpa armigera [10] = experiment: Antifeedant activity against pre-starved fourth-instar larva of Helicoverpa armigera fed on compound-treated cotton leaf assessed as antifeedant index at 250 ppm after 24 hr by leaf disk no choice method
Spodoptera litura [11] = experiment: Larvicidal activity against Spodoptera litura fed on compound-treated castor leaf assessed as mortality at 125 ppm after 96 hr relative to control; summary of the method: as §1
Helicoverpa armigera [12] = experiment: Larvicidal activity against Helicoverpa armigera fed on compound-treated cotton leaf assessed as mortality at 250 ppm after 96 hr relative to control; summary of the method: as §1
Helicoverpa armigera [13] = experiment: Larvicidal activity against Helicoverpa armigera fed on compound-treated cotton leaf assessed as mortality after 96 hr relative to control; summary of the method: as §1
Helicoverpa armigera [14] = experiment: Antifeedant activity against pre-starved fourth-instar larva of Helicoverpa armigera fed on compound-treated cotton leaf assessed as antifeedant index at 500 ppm after 24 hr by leaf disk no choice method
Spodoptera litura [15] = experiment: Antifeedant activity against pre-starved fourth-instar larva of Spodoptera litura fed on compound-treated castor leaf assessed as antifeedant index at 1000 ppm after 24 hr by leaf disc no choice method
Spodoptera litura [16] = experiment: Antifeedant activity against pre-starved fourth instar larva of Spodoptera litura fed on compound-treated castor leaf assessed as antifeedant index at 125 ppm after 24 hr by leaf disc no choice method
Helicoverpa armigera [17] = experiment: Larvicidal activity against Helicoverpa armigera fed on compound-treated cotton leaf assessed as mortality at 500 ppm after 96 hr relative to control; summary of the method: as §1
Helicoverpa armigera [18] = experiment: Antifeedant activity against pre-starved fourth-instar larva of Helicoverpa armigera fed on compound-treated cotton leaf assessed as antifeedant index at 125 ppm after 24 hr by leaf disk no choice method

SMILES	mortality at 1000 ppm (Spodoptera litura [1])	mortality at 250 ppm (Spodoptera litura [2])	AFI (Spodoptera litura [3])	mortality at 1000 ppm (Helicoverpa armigera [4])	AFI (Helicoverpa armigera [5])	mortality at 125 ppm (Helicoverpa armigera [6])	AFI (Spodoptera litura [7])	mortality at 500 ppm (Spodoptera litura [8])	LC50 (Spodoptera litura [9])	AFI (Helicoverpa armigera [10])	mortality at 125 ppm (Spodoptera litura [11])	mortality at 250 ppm (Helicoverpa armigera [12])	LC50 (Helicoverpa armigera [13])	AFI (Helicoverpa armigera [14])	AFI (Spodoptera litura [15])	AFI (Spodoptera litura [16])	mortality at 500 ppm (Helicoverpa armigera [17])	AFI (Helicoverpa armigera [18])
O=C(O)c1cc(O)c2c(c1)C(=O)c1cccc(O)c1C2=O [RHEIN]	36.2%	15%	40.85%	67.5%	76.13%	22.5%	33.05%	21.2%	1190 µg/mL (≈ 4200 µM)	55.06%	0%	32.5%	606 µg/mL (≈ 2130 µM)	59.98%	56.79%	27.28%	50%	47.82%
C/C=C(\C)C(=O)O[C@H]1C[C@@H](OC(C)=O)[C@@]2(C(=O)OC)CO[C@H]3[C@@H](O)[C@@](C)([C@]45O[C@@]4(C)[C@@H]4C[C@H]5O[C@@H]5OC=C[C@@]54O)[C@H]4[C@]1(CO[C@]4(O)C(=O)OC)[C@@H]32 [AZADIRACHTIN A]	100%	73.8%	78.66%	100%	86.47%	38.8%	70.08%	100%	128 µg/mL (≈ 177 µM)	64.13%	52.5%	61.2%	186 µg/mL (≈ 258 µM)	75.88%	88.02%	60.12%	95%	53.5%

Reference: ChEMBL document CHEMBL3045498, “Antifeedant and larvicidal activities of Rhein isolated from the flowers of Cassia fistula L” (2011)
